These results are taken from BindingDB's records for doi:10.1021/jm0504454 (Sapienza University of Rome, 2005).

A word on the IC50: it is the point on the concentration scale where inhibition reaches its midpoint. Low readings indicate inhibition by little substance, high ones a need for much substance.

Chain of RNA-directed RNA polymerase (O39930 whole entry): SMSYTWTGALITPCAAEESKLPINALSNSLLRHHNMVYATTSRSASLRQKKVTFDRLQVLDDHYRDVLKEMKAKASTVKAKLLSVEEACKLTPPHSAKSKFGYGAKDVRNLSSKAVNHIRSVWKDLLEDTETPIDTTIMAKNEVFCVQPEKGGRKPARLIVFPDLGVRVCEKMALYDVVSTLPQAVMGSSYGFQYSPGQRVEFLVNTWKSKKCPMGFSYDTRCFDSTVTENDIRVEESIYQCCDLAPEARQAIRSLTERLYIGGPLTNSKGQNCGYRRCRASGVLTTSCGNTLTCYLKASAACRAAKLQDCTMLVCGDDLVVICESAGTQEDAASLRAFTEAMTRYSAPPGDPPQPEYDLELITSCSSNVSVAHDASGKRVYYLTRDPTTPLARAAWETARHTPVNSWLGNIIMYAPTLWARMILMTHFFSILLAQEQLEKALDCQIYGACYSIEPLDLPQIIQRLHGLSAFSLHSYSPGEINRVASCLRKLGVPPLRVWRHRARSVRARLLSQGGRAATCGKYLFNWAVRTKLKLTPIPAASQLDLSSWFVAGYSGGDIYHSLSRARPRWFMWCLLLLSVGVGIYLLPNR

The target of the experiment is RNA-directed RNA polymerase (UniProt O39930). Kind of experiment: Inhibitory concentration against NS5B HCV polymerase using [alpha-32P]UTP as radioligand (30 degree C for 2 h, at pH 7.5 with Tris-HCl buffer). In a few lines:
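Recombinant HCV RdRp (1 nM) in 20 mM Tris-HCl pH 7.5, 5 mM MgCl2, 1 mM DTT, 1 mM EDTA, RNase inhibitor, 50 µg/mL actinomycin D, 10 µg/mL RNA template, 0.5 mM ATP/CTP/GTP, [α-32P]UTP, limiting nucleotide 10 µM. 30 °C, 2 h; proteinase K stop, extraction, urea-PAGE, phosphorimaging. IC50s rescaled by a reference inhibitor's measured/literature IC50 ratio.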
Regarding `O=C(O)C(=O)CC(=O)c1ccco1`, the half-inhibitory concentration (IC50) worked out at 50 µM. With `Cc1ccc(Cn2cccc2C=CC(=O)CC(=O)C(=O)O)cc1` the figure was 28 µM. With `COc1ccc(Cn2cccc2C=CC(=O)CC(=O)C(=O)O)cc1` the figure was 16 µM; with `O=C(O)C(=O)CC(=O)c1cccc(-c2ccccc2)c1`, 28 µM; with `O=C(O)C(=O)CC(=O)c1cccc(Oc2ccccc2)c1`, 19 µM. The compound `O=C(O)C(=O)CC(=O)c1cccn1Cc1ccc2ccccc2c1` [(Z)-2-Hydroxy-4-(1-naphthalen-2-ylmethyl-1H-pyrrol-2-yl)-4-oxo-but-2-enoic acid] returned a half-inhibitory concentration (IC50) of 13 µM.

For the compound `O=C(O)C(=O)CC(=O)c1cccn1Cc1ccc(O)cc1` [(Z)-2-Hydroxy-4-[1-(4-hydroxy-benzyl)-1H-pyrrol-2-yl]-4-oxo-but-2-enoic acid], the IC50 is 13 µM.

In turn, `O=C(O)C(=O)CC(=O)c1cccc(NC(=O)C(=O)O)c1` [(Z)-2-Hydroxy-4-[3-(oxalyl-amino)-phenyl]-4-oxo-but-2-enoic acid] had an IC50 of 19 µM. Compound `O=C(O)C(=O)CC(=O)c1ccc(N2CCCCC2)s1` [(Z)-2-Hydroxy-4-oxo-4-(5-piperidin-1-yl-thiophen-2-yl)-but-2-enoic acid] displayed a concentration for half-maximal inhibition (IC50) of 8.2 µM. Compound `O=C(O)C(=O)CC(=O)c1cccc(OCc2cccc(Oc3ccccc3)c2)c1` [(Z)-2-Hydroxy-4-oxo-4-[3-(3-phenoxy-benzyloxy)-phenyl]-but-2-enoic acid] returned an IC50 of 50 µM. Compound `Cc1cc(C)c(C(=O)CC(=O)C(=O)O)s1` [(Z)-4-(3,5-Dimethyl-thiophen-2-yl)-2-hydroxy-4-oxo-but-2-enoic acid] returned an IC50 of 8.2 µM. `N#CCCCCn1cccc1C(=O)CC(=O)C(=O)O` [(Z)-4-[1-(4-Cyano-butyl)-1H-pyrrol-2-yl]-2-hydroxy-4-oxo-but-2-enoic acid]: the IC50 worked out at 13 µM. Take `O=C(O)C(=O)CC(=O)c1cc(I)cn1Cc1ccc(F)cc1` [(Z)-4-[1-(4-Fluoro-benzyl)-4-iodo-1H-pyrrol-2-yl]-2-hydroxy-4-oxo-but-2-enoic acid]: the IC50 worked out at 18 µM. Regarding `O=C(O)C(=O)CC(=O)c1ccsc1Cc1ccc(F)cc1` [(Z)-4-[2-(4-Fluoro-benzyl)-thiophen-3-yl]-2-hydroxy-4-oxo-but-2-enoic acid], the IC50 is 18 µM. With `N#Cc1cccc(Cl)c1COc1cc(O)cc(C(=O)CC(=O)C(=O)O)c1` [(Z)-4-[3-(2-Chloro-6-cyano-benzyloxy)-5-hydroxy-phenyl]-2-hydroxy-4-oxo-but-2-enoic acid] the figure was 0.1 µM; with `O=C(O)C(=O)CC(=O)c1cccc(OCc2ccc(-c3ccccc3)cc2)c1` [(Z)-4-[3-(Biphenyl-4-ylmethoxy)-phenyl]-2-hydroxy-4-oxo-but-2-enoic acid], 50 µM; with `O=C(C=Cc1c[nH]c2ccc(Cl)cc12)CC(=O)C(=O)O` [(Z)-6-((E)-5-Chloro-1H-indol-3-yl)-2-hydroxy-4-oxo-hexa-2,5-dienoic acid], 18 µM. Compound `O=C(C=Cc1cccn1Cc1cccc(F)c1)CC(=O)C(=O)O` [(Z)-6-[1-(3-Fluoro-benzyl)-1H-pyrrol-2-yl]-2-hydroxy-4-oxo-hexa-2,5-dienoic acid] showed an IC50 of 18 µM. In the case of `Cc1ccccc1Cn1cccc1C=CC(=O)CC(=O)C(=O)O` [(Z)-6-[1-((E)-obenzyl)-1H-Pyrrol-2-yl]-2-hydroxy-4-oxo-hexa-2,5-dienoic acid], the concentration for half-maximal inhibition (IC50) is 18 µM. With `Cn1cc(C(=O)c2ccc(F)cc2)cc1C=CC(=O)CC(=O)C(=O)O` [(Z)-6-[4-(4-Fluoro-benzoyl)-1-methyl-1H-pyrrol-2-yl]-2-hydroxy-4-oxo-hexa-2,5-dienoic acid] the figure was 16 µM.
